Experimental findings from PubChem BioAssay are described below.

Activity calls are given as the source filed them.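 How the source made its calls, unless noted: active means fluorescence slope higher than the sample average by over 3 SD (cut at about -0.22 in these data, passing the limit was not always enough); inactive means the rest.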

The nature of experiment [1]: inhibitors of TNFa-induced NFkB p65 translocation, primary screen, imaging, HUVEC, MLSMR starter and 10KST1 sets (AID 438;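 active means inhibition above 20% together with a positive visual image hit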;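 further: compound added about 3h40 before a 20 min TNFalpha stimulation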;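 on inhibition: signal is the nuclear over cytoplasmic p65 intensity ratio per well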). The settings on record: HUVEC TNFa-induced p65 nuclear translocation; cell count: measured here: nuclei count (cytotoxicity indicator), at 2.08 µM; inhibition: at 2 µM, stronger effect = higher value, 0% TNFa-plus-vehicle, 100% no-TNFa wells.
A short description of experiment [2]: endothelial E-selectin expression blockers – imaging, HUVEC, immunofluorescence, MLSMR starter and 10KST1 sets, primary screen (AID 487;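 active means visually confirmed hit in the image check and inhibition above 20%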;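 on inhibition: signal is fraction of cell area covered by stained E-selectin grains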;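 on nuclei count: 100% = median nuclei count of all wells on the same plate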). The settings on record: HUVEC TNFalpha-induced E-selectin immunofluorescence imaging, at 2 µM; inhibition: stronger effect = higher value; nuclei count: measured here: cell number, toxicity.
The nature of experiment [3]: Primary imaging screen for DUSP6 inhibitors that restore phospho-Erk in transfected HeLa cells, chemical complementation (AID 609;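 active means compounds giving at least 50% inhibition in the cell-based MKP-3 phosphatase rescue imaging test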;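 on inhibition: phospho-Erk level distribution per well compared with pooled transfected vehicle control wells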). The conditions noted are these: HeLa MKP-3 transfected, phospho-Erk imaging KS statistic, at 10 µM, cells stimulated with TPA for 15 min.
The target in experiment [4] is Dual specificity protein phosphatase 6 (Homo sapiens) (UniProt Q16828). Described as above. The conditions noted are these: HeLa MKP-3 transfected, phospho-Erk imaging KS statistic; at 10 µM; stronger effect = higher value; cells stimulated with TPA for 15 min.
Dual specificity protein phosphatase 6 (Homo sapiens), sequence (Q16828 whole entry, looked up): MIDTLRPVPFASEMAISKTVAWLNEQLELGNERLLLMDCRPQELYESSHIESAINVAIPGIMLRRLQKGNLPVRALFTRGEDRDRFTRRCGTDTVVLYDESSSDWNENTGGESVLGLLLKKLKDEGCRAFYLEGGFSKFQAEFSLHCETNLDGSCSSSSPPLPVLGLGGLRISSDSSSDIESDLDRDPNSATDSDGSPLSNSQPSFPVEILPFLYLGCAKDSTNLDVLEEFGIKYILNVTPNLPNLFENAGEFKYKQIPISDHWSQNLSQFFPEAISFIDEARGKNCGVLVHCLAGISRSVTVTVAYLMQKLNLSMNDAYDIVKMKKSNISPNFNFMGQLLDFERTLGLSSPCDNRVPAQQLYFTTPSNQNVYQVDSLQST
The target in experiment [5] is Voltage-gated potassium channel subunit beta-2 (Rattus norvegicus) (UniProt P62483). Kind of experiment: inhibitors of rat Kvbeta2 reductase activity – biochemical, NADPH fluorescence, primary screen (AID 622).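 Further: slope of raw intensity against log time taken from 70 to 1610 s.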 The settings on record: recombinant KvBeta, 4-cyanobenzaldehyde reduction, at 10 µM, stronger effect = higher value.
Voltage-gated potassium channel subunit beta-2 (Rattus norvegicus), sequence (P62483 whole entry, looked up): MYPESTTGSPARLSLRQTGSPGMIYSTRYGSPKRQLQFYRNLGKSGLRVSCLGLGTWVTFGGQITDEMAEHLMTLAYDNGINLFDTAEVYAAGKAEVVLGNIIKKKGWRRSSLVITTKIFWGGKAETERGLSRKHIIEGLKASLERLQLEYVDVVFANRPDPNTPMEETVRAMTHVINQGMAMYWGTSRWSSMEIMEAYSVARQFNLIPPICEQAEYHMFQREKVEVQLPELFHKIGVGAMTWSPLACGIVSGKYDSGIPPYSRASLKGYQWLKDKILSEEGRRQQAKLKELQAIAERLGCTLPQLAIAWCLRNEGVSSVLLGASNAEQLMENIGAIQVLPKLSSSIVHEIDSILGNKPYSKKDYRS
For experiment [6] the target is unchanged. Nature of the experiment: enhancers of rat Kvbeta2 NADPH turnover – biochemical, NADPH fluorescence, primary screen (AID 623;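 active means NADPH fluorescence slope more negative than the mean of all samples by about 3 SD, 99.7% confidence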;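 further: fluorescence intensity change per second fitted from 20 to 320 s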). The settings on record: Recombinant KvBeta, NADPH fluorescence decrease slope, 10 min; at 10 µM; stronger effect = lower value.
The target of experiment [7] is Alpha-2C adrenergic receptor (Homo sapiens) (UniProt P18825). Kind of experiment: compounds altering alpha2C-coupled GIRK flux – cell-based, HEK293 alpha2C/GIRK1/2, thallium flux, primary screen (AID 624;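 active means fluorescence slope after compound addition differing from the mean of all screened samples at 99.7% confidence, in either direction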;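 further: slope of fluorescence ratio to pre-addition baseline per second over 15 to 24 s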). The settings on record: thallium flux BTC fluorescence, at 10 µM, actives lie on both sides.
Alpha-2C adrenergic receptor (Homo sapiens), sequence (P18825 whole entry, looked up): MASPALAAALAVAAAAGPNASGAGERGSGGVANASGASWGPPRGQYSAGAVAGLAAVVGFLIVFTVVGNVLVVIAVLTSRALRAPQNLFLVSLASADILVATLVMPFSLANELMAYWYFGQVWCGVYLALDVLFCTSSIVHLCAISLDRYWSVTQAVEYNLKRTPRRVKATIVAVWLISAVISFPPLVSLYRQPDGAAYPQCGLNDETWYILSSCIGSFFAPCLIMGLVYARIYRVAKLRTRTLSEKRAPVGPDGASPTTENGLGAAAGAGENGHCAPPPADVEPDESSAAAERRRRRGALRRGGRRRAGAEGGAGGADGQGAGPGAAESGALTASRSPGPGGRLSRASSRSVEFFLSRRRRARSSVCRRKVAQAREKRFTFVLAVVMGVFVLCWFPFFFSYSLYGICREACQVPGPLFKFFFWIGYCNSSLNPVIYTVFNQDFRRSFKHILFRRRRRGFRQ
Experiment [8] is described as follows: inhibitors of larval lipid processing in zebrafish, primary screen, whole organism, PED6 fluorescence, gall bladder and intestine (AID 686;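 active means a full or partial loss of lipid-probe fluorescence in the fish gall bladder, intestine or both, judged by eye; inactive means no fluorescence loss, or compound toxic to the fish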;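 further: signal comes from phospholipase A2 cleavage of quenched PED6 carried via bile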). The conditions noted are these: Zebrafish larvae PED6 lipid processing, fluorescence scoring; screened at 20 µM (by protocol). A digest of the protocol: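 Doses: 20 µM single dose. Test system: live zebrafish larvae aged 5-7 days, whole organism. Quantity: five larvae per well. Measured by: By-eye fluorescence microscopy. Reagent: ingested quenched lipid PED6 at 100 nM. Read-out: visual per-well fluorescence inhibition score. Times: overnight exposure of larvae to compound plus PED6.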

A short description of experiment [9]: loss of swimming-algae plug formation – whole organism, Chlamydomonas reinhardtii, WT vs cilia-less mutant, absorbance, 96-well, primary screen (AID 463189;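 active means inhibition at or above 50% relative to wild type and mutant plate controls; inactive means inhibition below 50%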;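 further: 0% = wild type cc124 cells in DMSO and 100% = ciliumless bld1 mutant cells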). The settings on record: Chlamydomonas reinhardtii gravitaxis, OD600 absorbance, 2 days; at 10 µM; stronger effect = higher value.
The mark [10] stands for this setting: measured here: cell density z-score.
The mark [11] stands for this setting: measured here: nuclear c-Myc green intensity z-score.
[12] abbreviates: measured here: nuclear pErk red intensity z-score, stronger effect = higher value.

As for `CCOC(=O)COc1ccc(Oc2nc(C)cc(OC)n2)nn1`, the cell count in [1] turned out to be 443. Moreover, the inhibition (usually the drop in the measured response relative to a control, in per cent) in experiment [1] is -4.6% (inactive); in [2], -136% (inactive); in experiment [4], 0.671% (inactive); in [9], 9.9% (inactive). Further, the nuclei count in [2] turned out to be 152%. For the same compound, the z-score is 0.693 in experiment [3] (setting [10]), -0.0792 in [3] (setting [11]) and 0.257 in experiment [3] (setting [12]). In addition, in experiment [5], the fluorescence slope was -0.417 (inactive). Further, the NADPH fluorescence slope in experiment [6] is -8.4e-05 (inactive). In addition, the slope in experiment [7] is 0.00639 (inactive). In addition, in [8], the compound was classed as inactive.
As for `COc1cccc(C2C(C#N)=C(N)Oc3cc(C)[nH]c(=O)c32)c1OC` (centres undefined), the cell count in experiment [1] stood at 508. Moreover, the inhibition is -31.3% (inactive) in experiment [1], -89.8% (inactive) in experiment [2], -2.47% (inactive) in [4] and 9.96% (inactive) in experiment [9]. Moreover, the nuclei count in [2] was found to be 158%. For the same compound, the results for the z-score in experiment [3] (setting [10]), in [3] (setting [11]) and in experiment [3] (setting [12]) were -0.315, -0.918 and -0.838, respectively. Moreover, in experiment [5], the fluorescence slope was -0.524 (inactive). Also, in experiment [6], the NADPH fluorescence slope is -4.3e-05 (inactive). The slope in experiment [7] was 0.00584 (inactive). In addition, in [8], the call was inactive.
In the case of `CCOC(=O)c1c(C)n(C)c2ccc(OC)c(NC(=O)CN3CCSCC3)c12`, the cell count in experiment [1] turned out to be 331. The inhibition in [1] is -7.1% (inactive); in experiment [2], 35.2% (inactive); in experiment [4], 5.42% (inactive); in experiment [9], 37% (inactive). The nuclei count in experiment [2] worked out at 91.7%. The z-score in experiment [3] (setting [10]) was -1.52; in experiment [3] (setting [11]), -0.0806; in experiment [3] (setting [12]), 1.39. For the same compound, in experiment [5], the fluorescence slope is -0.449 (inactive). Also, the NADPH fluorescence slope in experiment [6] is -1.5e-05 (inactive). Further, the slope in experiment [7] is 0.0065 (inactive). The compound was called inactive in [8].
For `CN1C(=O)CC(N2CCN(c3ccc(Cl)c(Cl)c3)CC2)C1=O` (centres undefined), the cell count in experiment [1] turned out to be 379. Also, the inhibition in [1] was -3.9% (inactive); in experiment [2], -80.8% (inactive); in experiment [4], 5.65% (inactive); in experiment [9], 0.241% (inactive). In experiment [2], this compound came in with a nuclei count of 94.7%. Further, the results for the z-score in experiment [3] (setting [10]), in [3] (setting [11]) and in experiment [3] (setting [12]) were -1.07, 0.418 and -1.7, respectively. In [5], the fluorescence slope was -0.541 (inactive). Also, the NADPH fluorescence slope in experiment [6] was -7.5e-05 (inactive). For the same compound, in experiment [7], the slope was 0.00484 (inactive). Besides, the outcome in experiment [8] was inactive.
For `CCOc1ccc(CCNC(=O)C(O)c2ccccc2)cc1` (centres undefined), the cell count in [1] came out at 632. Also, the inhibition in experiment [1] is -0.6% (inactive); in [2], 18.6% (inactive); in [4] it was 5.57% (inactive); in [9], 25.5% (inactive). For the same compound, the nuclei count in experiment [2] was determined as 150%. For the same compound, the z-score in experiment [3] (setting [10]) is -1.06; in experiment [3] (setting [11]), 0.643; in experiment [3] (setting [12]), -0.425. Further, the fluorescence slope in experiment [5] was -0.517 (inactive). Moreover, the NADPH fluorescence slope in [6] was -4.4e-05 (inactive). Moreover, the slope in [7] was 0.0068 (inactive). In addition, the compound was called inactive in [8].
In the case of `Cc1cc(COc2ccccc2OCCN2CCN(C)CC2)no1`, the cell count in [1] was 551. Moreover, the inhibition in [1] was -2.5% (inactive); in [2] it was -128% (inactive); in experiment [4], 5.95% (inactive); in [9] it was 9.35% (inactive). This compound also registered a nuclei count in experiment [2] of 134%. Besides, the z-score is 0.378 in experiment [3] (setting [10]), -1.63 in experiment [3] (setting [11]) and 0.134 in [3] (setting [12]). Besides, in [5], the fluorescence slope is -0.514 (inactive). The NADPH fluorescence slope in experiment [6] was -6.1e-05 (inactive). Also, the slope in [7] was 0.0049 (inactive). The call in experiment [8] was inactive.
On to `CN(C)CC(O)COc1ccc(C(C)(C)c2ccc(OCC(O)CN(C)C)cc2)cc1` (centres undefined), for which the cell count in experiment [1] turned out to be 459. In addition, the inhibition in experiment [1] is 2.6% (inactive); in [2] it was -216% (inactive); in experiment [4], -5.62% (inactive); in experiment [9], -19.9% (inactive). Also, the nuclei count in experiment [2] turned out to be 154%. For the same compound, the results for the z-score in experiment [3] (setting [10]), in experiment [3] (setting [11]) and in experiment [3] (setting [12]) were -1.06, 1.22 and 0.592, respectively. In experiment [5], the fluorescence slope was -0.397 (inactive). In addition, the NADPH fluorescence slope in [6] is -3.1e-05 (inactive). Also, the slope in experiment [7] is 0.0054 (inactive). Besides, the result in experiment [8] was inactive.
`CC(=O)c1c(N)nc2n(c1=O)CCCCC2`: the cell count in [1] was found to be 354. Moreover, the inhibition in experiment [1] is -4.7% (inactive); in experiment [2], -5.5% (inactive); in [4] it was 9.42% (inactive); in [9], 24.2% (inactive). The same compound displayed a nuclei count in [2] of 162%. For the same compound, the z-score in [3] (setting [10]) came to 0.366; in experiment [3] (setting [11]), 0.179; in experiment [3] (setting [12]) it was 0.934. In experiment [5], the fluorescence slope was -0.392 (inactive). For the same compound, in experiment [6], the NADPH fluorescence slope is -0.000138 (inactive). Also, the slope in experiment [7] is 0.0044 (inactive). Besides, the compound was classed as inactive in experiment [8].
Regarding `CCOc1ccccc1N1CCN(c2nc3ccccc3nc2C(C#N)C(=O)OC(C)C)CC1` (centres undefined), the cell count in experiment [1] is 451. Moreover, the inhibition in [1] is -7.4% (inactive); in experiment [2], -161% (inactive); in [4], -10.1% (inactive); in experiment [9], 10.3% (inactive). This compound also displayed a nuclei count in experiment [2] of 148%. Besides, the z-score was -1.19 in [3] (setting [10]), -0.0935 in experiment [3] (setting [11]) and 0.236 in experiment [3] (setting [12]). Besides, the fluorescence slope in experiment [5] is -0.399 (inactive). In experiment [6], the NADPH fluorescence slope is -2.9e-05 (inactive). The slope in [7] is 0.00483 (inactive). Also, the call in experiment [8] was inactive.
Take `O=C(c1cncc(Br)c1)N1CCCc2ccccc21`: in experiment [1], the cell count worked out at 517. In addition, the inhibition in experiment [1] was -1.1% (inactive); in [2], 51.3% (inactive); in experiment [4], -7.86% (inactive); in [9] it was -3.67% (inactive). For the same compound, in experiment [2], the nuclei count turned out to be 97.5%. Further, the results for the z-score in experiment [3] (setting [10]), in experiment [3] (setting [11]) and in experiment [3] (setting [12]) were 0.808, -0.814 and -0.316, respectively. In addition, the fluorescence slope in experiment [5] is -0.448 (inactive). For the same compound, in experiment [6], the NADPH fluorescence slope is -1.4e-05 (inactive). In experiment [7], the slope is 0.00474 (inactive). Also, the result in experiment [8] was inactive.
With `O=C(O)CC(SCc1ccc(C(=O)O)o1)C(=O)O` (centres undefined), the cell count in [1] came out at 330. Besides, the inhibition in experiment [1] is -17.8% (inactive); in [2], -29.5% (inactive); in experiment [4] it was 5.57% (inactive); in [9] it was 48.4% (inactive). In experiment [2], this compound displayed a nuclei count of 105%. Further, the figures for the z-score in [3] (setting [10]), in [3] (setting [11]) and in experiment [3] (setting [12]) were 1.04, -0.311 and -0.367, respectively. Moreover, the fluorescence slope in [5] is -0.528 (inactive). Besides, the NADPH fluorescence slope in experiment [6] was -7.5e-06 (inactive). The slope in [7] was 0.00659 (inactive). Besides, the result in experiment [8] was inactive.
On to `CNC(=O)C1CC(=O)N(Cc2ccccc2)C(=Nc2ccc(OC)cc2)S1` (centres undefined), for which the cell count in experiment [1] stood at 491. Also, the inhibition is -5.2% (inactive) in experiment [1], -228% (inactive) in [2], -14% (inactive) in experiment [4] and 1.87% (inactive) in experiment [9]. The compound further returned a nuclei count in experiment [2] of 127%. The z-score was -1.18 in experiment [3] (setting [10]), -0.897 in experiment [3] (setting [11]) and 1.34 in [3] (setting [12]). Also, in [5], the fluorescence slope is -0.496 (inactive). For the same compound, the NADPH fluorescence slope in [6] was -4.1e-05 (inactive). Further, in experiment [7], the slope is 0.00456 (inactive). Also, in experiment [8], the outcome was inactive.
Regarding `CSc1nnc(N(CCC#N)CCC#N)s1`, the cell count in [1] was 351. Also, the inhibition in [1] was -2.1% (inactive); in [2], -46.6% (inactive); in [4] it was 17% (inactive); in experiment [9], 29.7% (inactive). In [2], this compound had a nuclei count of 91%. Also, the z-score was 0.261 in experiment [3] (setting [10]), 1.77 in [3] (setting [11]) and -1.54 in experiment [3] (setting [12]). Besides, the fluorescence slope in [5] is -0.487 (inactive). Moreover, the NADPH fluorescence slope in experiment [6] is -9.5e-06 (inactive). Also, in experiment [7], the slope was 0.0048 (inactive). The compound was classed as inactive in experiment [8].
